What was measured:
[1] = target: Nicotinamide phosphoribosyltransferase (Mus musculus, UniProt Q99KQ4); experiment: Inhibition of recombinant mouse NAMPT expressed in bacterial expression system using nicotinamide as substrate after 1 hr by fluorescence based NMNAT-3 enzyme coupled assay
SH-SY5Y = experiment: Cytotoxicity against human SH-SY5Y cells assessed as reduction in cell viability after 56 hrs by MTT assay; type: functional, cell-based
Liver [2] = experiment: Drug metabolism in human liver microsomes assessed as pyridine N-oxidation by measuring 7-(4-(pyridin-3-yl)-1H-1,2,3-triazol-1-yl)heptanoic acid formation after 60 mins in presence of NADPH-regenerating system by LC-UV analysis; type: ADME, microsome
How it was run: (§1)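 Metabolites were characterized by LC-ESI-MSn on supernatants of 60 min, 37 °C incubations. Each used 50 μM substrate with rat or human liver microsomes (1.0 mg/ml protein) in 50 mM Tris-HCl pH 7.4 with 3.3 mM MgCl2, 1% acetonitrile and an NADPH-regenerating system. Reactions were quenched with cold acetonitrile and centrifuged.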

Liver [3] = experiment: Drug metabolism in human liver microsomes assessed as pyridine N-oxidation by measuring biphenyl-2-carboxamide formation after 60 mins in presence of NADPH-regenerating system by LC-UV analysis; type: ADME, microsome; settings: 1 h; how it was run: as §1
Liver [4] = experiment: Drug metabolism in Wistar Han rat liver microsomes assessed as pyridine N-oxidation by measuring 7-(4-(pyridin-3-yl)-1H-1,2,3-triazol-1-yl)heptanoic acid formation after 60 mins in presence of NADPH-regenerating system by LC-UV analysis; type: ADME, microsome; how it was run: as §1
Liver [5] = experiment: Drug metabolism in Wistar Han rat liver microsomes assessed as pyridine N-oxidation by measuring biphenyl-2-carboxamide formation after 60 mins in presence of NADPH-regenerating system by LC-UV analysis; type: ADME, microsome; settings: 1 h; how it was run: as §1
Liver [6] = experiment: Drug level in human liver microsomes treated with N-(biphenyl-2-yl)-8-(4-(pyridin-3-yl)-1H-1,2,3-triazol-1-yl)octanamide after 60 mins by LC-ESI-MS analysis; type: ADME, microsome
Liver [7] = experiment: Drug level in Wistar Han rat liver microsomes treated with N-(biphenyl-2-yl)-8-(4-(pyridin-3-yl)-1H-1,2,3-triazol-1-yl)octanamide after 60 mins by LC-ESI-MS analysis; type: ADME, microsome
Liver [8] = experiment: Drug level in human liver microsomes treated with N-(7-(4-(Pyridin-3-yl)-1H-1,2,3-triazol-1-yl)heptyl)-[1,1'-biphenyl]-2-carboxamide after 60 mins in presence of NADPH-regenerating system by LC-UV analysis; type: ADME, microsome
How it was run: (§2)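 Substrate at 50 μM final, with rat or human liver microsomes at 1.0 mg/ml protein, in 50 mM Tris-HCl pH 7.4. Mix held 3.3 mM MgCl2, 1% acetonitrile and an NADPH-regenerating system (1.3 mM β-NADP, 3.3 mM glucose 6-phosphate, 0.4 U/ml G6PDH). Shaken 60 min at 37 °C, stopped with ice-cold acetonitrile. LC-UV gave % residual substrate versus a no-microsome control, mean of two replicates.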

Liver [9] = experiment: Drug level in Wistar Han rat liver microsomes treated with N-(7-(4-(Pyridin-3-yl)-1H-1,2,3-triazol-1-yl)heptyl)-[1,1'-biphenyl]-2-carboxamide after 60 mins in presence of NADPH-regenerating system by LC-UV analysis; type: ADME, microsome; how it was run: as §2
[10] = Homo sapiens, SH-SY5Y, 56 h, read-out: EC50

Chain of Nicotinamide phosphoribosyltransferase (Q99KQ4 whole entry): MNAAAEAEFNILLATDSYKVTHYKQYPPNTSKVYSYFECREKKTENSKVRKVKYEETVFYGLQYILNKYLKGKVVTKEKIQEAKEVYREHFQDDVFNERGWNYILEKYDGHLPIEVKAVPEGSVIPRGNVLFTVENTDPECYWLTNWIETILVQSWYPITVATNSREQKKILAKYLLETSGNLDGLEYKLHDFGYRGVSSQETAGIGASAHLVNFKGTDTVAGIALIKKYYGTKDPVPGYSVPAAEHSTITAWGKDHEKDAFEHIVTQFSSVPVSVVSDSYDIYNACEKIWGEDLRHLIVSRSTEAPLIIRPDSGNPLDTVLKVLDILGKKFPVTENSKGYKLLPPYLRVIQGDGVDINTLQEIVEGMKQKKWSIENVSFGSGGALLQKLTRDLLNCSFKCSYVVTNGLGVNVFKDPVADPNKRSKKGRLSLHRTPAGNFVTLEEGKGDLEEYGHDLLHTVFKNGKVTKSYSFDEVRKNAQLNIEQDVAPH

Q: How did the IC50 [1] turn out when O=C(NCCCCCCCn1cc(-c2ccc[n+]([O-])c2)nn1)c1ccccc1-c1ccccc1 was run?
A: The IC50 was “Not Active”.

Q: What about the EC50 (SH-SY5Y; sh-sy5y) of the same compound?
A: The EC50 was “Not Active”.

Q: And the Drug metabolism (Liver [2])?
A: The Drug metabolism was “Metabolite_Detected”.

Q: And the Drug metabolism (Liver [3])?
A: Its Drug metabolism is “Metabolite_Detected”.

Q: What about the Drug metabolism (Liver [4]) of the same compound?
A: Its Drug metabolism is “Metabolite_Detected”.

Q: What about the Drug metabolism (Liver [5]) of the same compound?
A: Its Drug metabolism is “Metabolite_Detected”.

Q: O=C(Nc1ccccc1-c1ccccc1)OCCCCCCCCn1cc(-c2cccnc2)nn1 was tested. Which EC50 (SH-SY5Y; [10]) did it give?
A: The EC50 was 255 nM.

Q: What does the source list for O=C(O)CCCCCCCn1cc(-c2cccnc2)nn1?
A: Drug metabolism (Liver [6]): Metabolite_Detected; Drug metabolism (Liver [7]): Metabolite_Detected

Q: For c1ccc(-c2ccccc2CNCCCCCCn2cc(-c3cccnc3)nn2)cc1, which EC50 (SH-SY5Y; [10]) is on record?
A: Its EC50 is 202 nM.

Q: O=C(NCCCCCCCCn1cc(-c2cccnc2)nn1)c1ccccc1-c1ccccc1 was tested. Which EC50 (SH-SY5Y; [10]) did it give?
A: Its EC50 is 194 nM.

Q: Which EC50 (SH-SY5Y; [10]) does the source give for c1ccc(-c2ccccc2-n2cc(CCCCCCCc3cn(-c4cccnc4)nn3)nn2)cc1 here?
A: Its EC50 is greater than 500 nM.

Q: For O=S(=O)(NCCCCCCCCn1cc(-c2cccnc2)nn1)c1ccccc1-c1ccccc1, which IC50 ([1]; read-out: IC50) is on record?
A: The IC50 was 47 nM.

Q: What about the EC50 (SH-SY5Y; [10]) of the same compound?
A: Its EC50 is 12.6 nM.

Q: How did the EC50 (SH-SY5Y; [10]) turn out when O=C(CCCCCCCc1cc(-c2cccnc2)[nH]n1)Nc1ccccc1-c1ccccc1 was run?
A: Its EC50 is 384 nM.

Q: Which EC50 (SH-SY5Y; [10]) does the source give for c1ccc(-c2ccccc2Oc2ccc(CCCn3cc(-c4cccnc4)nn3)cc2)cc1 here?
A: Its EC50 is greater than 500 nM.

Q: Which IC50 [1] does the source give for [O-][n+]1cccc(-c2cn(CCCCCCOc3ccccc3-c3ccccc3)nn2)c1 here?
A: Its IC50 is “Not Active”.

Q: And the EC50 (SH-SY5Y; sh-sy5y)?
A: The EC50 was “Not Active”.

Q: What about the Drug metabolism (Liver [2]) of the same compound?
A: The Drug metabolism was “Metabolite_Detected”.

Q: And the Drug metabolism (Liver [3])?
A: The Drug metabolism was “Metabolite_Detected”.

Q: And the Drug metabolism (Liver [4])?
A: The Drug metabolism was “Metabolite_Detected”.

Q: And the Drug metabolism (Liver [5])?
A: The Drug metabolism was “Metabolite_Detected”.

Q: O=C(Nc1ccccc1-c1ccccc1)OCCCCCCCn1cc(-c2cccnc2)nn1 was tested. Which EC50 (SH-SY5Y; [10]) did it give?
A: Its EC50 is 36 nM.

Q: Which results are given for O=C(O)CCCCCCn1cc(-c2cccnc2)nn1?
A: Drug metabolism (Liver [8]): Metabolite_Detected; Drug metabolism (Liver [9]): Metabolite_Detected

Q: For O=S(=O)(NCCCCCCn1cc(-c2cccnc2)nn1)c1ccccc1Br, which EC50 (SH-SY5Y; [10]) is on record?
A: The EC50 was 175 nM.

Q: Which EC50 (SH-SY5Y; [10]) does the source give for O=S(=O)(NCCCCCCCn1cc(-c2cccnc2)nn1)c1ccccc1Br here?
A: The EC50 was 162 nM.

Q: For c1ccc(-c2ccccc2OCc2ccc(CCn3cc(-c4cccnc4)nn3)cc2)cc1, which EC50 (SH-SY5Y; [10]) is on record?
A: The EC50 was 160 nM.

Q: O=C(CCCCCCCc1nnc(-c2cccnc2)[nH]1)Nc1ccccc1-c1ccccc1 was tested. Which IC50 ([1]; read-out: IC50) did it give?
A: Its IC50 is 269 nM.

Q: What about the EC50 (SH-SY5Y; [10]) of the same compound?
A: The EC50 was 82.9 nM.

Q: What does the source list for Nc1ccccc1-c1ccccc1?
A: Drug metabolism (Liver [6]): Metabolite_Detected; Drug metabolism (Liver [7]): Metabolite_Detected

Q: Which results are given for c1ccc(-c2ccccc2OCCCCCCCn2cc(-c3cccnc3)nn2)cc1?
A: IC50 ([1]; read-out: IC50): 31.3 nM; EC50 (SH-SY5Y; [10]): 15 nM

Q: With c1ccc(-c2ccccc2OCCCCCCCCn2cc(-c3cccnc3)nn2)cc1 as the compound, how does the IC50 ([1]; read-out: IC50) read?
A: The IC50 was 25.4 nM.

Q: What about the EC50 (SH-SY5Y; [10]) of the same compound?
A: Its EC50 is 8.2 nM.

Q: With c1ccc(-c2ccccc2CNCCCCCCCn2cc(-c3cccnc3)nn2)cc1 as the compound, how does the EC50 (SH-SY5Y; [10]) read?
A: Its EC50 is 237 nM.
